From article PMC4339026 (Biopolymers, 2014) come the findings set out here.

As usually defined, the IC50 is the concentration at which inhibition is half-maximal. In general, Ki refers to a dissociation constant, usually derived from enzyme kinetics or from competition with a known ligand.

What all share (assay type): biochemical
The target in test [1] is MMP-9 (Homo sapiens, UniProt P14780). Kind of test: Selectivity testing against zinc metalloproteases: MMP-9. As to conditions: read-out: IC50 MMP-9; n = 3 Mean ± SD.
Sequence of MMP-9 (P14780 94-707, species assumed): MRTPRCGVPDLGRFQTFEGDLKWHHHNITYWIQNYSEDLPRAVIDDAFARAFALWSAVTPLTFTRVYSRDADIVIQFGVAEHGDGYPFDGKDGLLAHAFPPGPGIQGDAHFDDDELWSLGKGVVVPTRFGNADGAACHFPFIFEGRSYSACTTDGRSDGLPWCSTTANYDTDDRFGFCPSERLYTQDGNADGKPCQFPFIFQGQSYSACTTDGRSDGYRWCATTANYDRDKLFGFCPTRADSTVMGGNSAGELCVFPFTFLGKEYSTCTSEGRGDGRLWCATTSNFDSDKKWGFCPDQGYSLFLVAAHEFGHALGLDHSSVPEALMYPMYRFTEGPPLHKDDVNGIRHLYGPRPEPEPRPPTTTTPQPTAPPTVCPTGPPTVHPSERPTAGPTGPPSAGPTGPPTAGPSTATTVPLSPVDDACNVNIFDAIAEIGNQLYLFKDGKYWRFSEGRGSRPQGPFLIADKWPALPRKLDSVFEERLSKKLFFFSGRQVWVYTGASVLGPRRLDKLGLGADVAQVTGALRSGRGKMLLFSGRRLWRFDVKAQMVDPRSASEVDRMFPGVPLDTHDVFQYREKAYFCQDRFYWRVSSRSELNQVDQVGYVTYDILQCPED
Test [2] has as its target MMP-14 (Homo sapiens, UniProt P50281). Kind of test: Selectivity testing against zinc metalloproteases: MMP-14. As to conditions: read-out: IC50 MMP-14; n = 3 Mean ± SD.
Test [3] deals with MMP-8 (Homo sapiens, UniProt P22894). Kind of test: Selectivity testing against zinc metalloproteases: MMP-8. The note with it: read-out: IC50 MMP-8; n = 3 Mean ± SD.
Sequence of MMP-8 (P22894 101-467, species assumed): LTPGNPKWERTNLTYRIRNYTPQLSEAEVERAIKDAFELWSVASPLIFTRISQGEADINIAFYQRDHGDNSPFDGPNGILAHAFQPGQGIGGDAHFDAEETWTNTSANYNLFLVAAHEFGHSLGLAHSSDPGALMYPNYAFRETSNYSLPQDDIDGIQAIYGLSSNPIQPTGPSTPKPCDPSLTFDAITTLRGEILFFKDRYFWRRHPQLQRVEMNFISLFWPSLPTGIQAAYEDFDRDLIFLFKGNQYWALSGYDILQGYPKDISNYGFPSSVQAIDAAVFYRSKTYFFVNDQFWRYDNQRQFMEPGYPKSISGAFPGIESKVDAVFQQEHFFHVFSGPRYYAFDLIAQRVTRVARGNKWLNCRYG
Test [4] has as its target T1, meprin α (Homo sapiens, UniProt Q16819).
T1 sequence (Q16819 66-653 limits assumed): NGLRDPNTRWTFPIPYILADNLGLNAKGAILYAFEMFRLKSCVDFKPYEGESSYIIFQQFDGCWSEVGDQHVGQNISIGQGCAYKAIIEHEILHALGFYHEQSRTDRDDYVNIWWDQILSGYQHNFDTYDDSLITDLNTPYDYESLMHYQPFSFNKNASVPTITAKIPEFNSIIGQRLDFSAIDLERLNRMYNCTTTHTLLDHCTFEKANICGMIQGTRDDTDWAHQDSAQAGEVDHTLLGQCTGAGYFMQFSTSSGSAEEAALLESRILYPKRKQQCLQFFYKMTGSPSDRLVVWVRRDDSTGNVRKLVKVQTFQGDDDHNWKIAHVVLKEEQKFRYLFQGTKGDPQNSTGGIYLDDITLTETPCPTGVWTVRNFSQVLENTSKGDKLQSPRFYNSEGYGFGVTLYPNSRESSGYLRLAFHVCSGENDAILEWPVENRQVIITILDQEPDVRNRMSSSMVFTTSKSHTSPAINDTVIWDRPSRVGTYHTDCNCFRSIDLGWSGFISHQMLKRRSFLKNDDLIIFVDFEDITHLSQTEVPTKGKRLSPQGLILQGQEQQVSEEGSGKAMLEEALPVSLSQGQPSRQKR
In words: Meprin α HTS FRET assay, dose response. As to conditions: read-out: IC50 Meprin α; selectivity testing; n = 3 Mean ± SD. A digest of the protocol:
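Recombinant human Strep-tagged meprin α was expressed in baculovirus-infected BTI-TN-5B1-4 cells, trypsin-activated, then freed of trypsin. It was used as a 2x solution at 2.6 nM in 50 mM Hepes, 0.01% Brij-35, pH 7.5. Test compound was pre-incubated 30 min at RT, then 2x (MCA)-YVADAPK-(K-ε-DNP) at 20 μM was added for 1 h at RT. Read at ex 324/em 393 nm. 3-fold dilutions in quadruplicate; 4-parameter fit; 0.1% or 1.0% DMSO.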

The target in test [5] is T2, meprin β (Homo sapiens, UniProt Q16820).
T2 sequence (Q16820 62-614 limits assumed): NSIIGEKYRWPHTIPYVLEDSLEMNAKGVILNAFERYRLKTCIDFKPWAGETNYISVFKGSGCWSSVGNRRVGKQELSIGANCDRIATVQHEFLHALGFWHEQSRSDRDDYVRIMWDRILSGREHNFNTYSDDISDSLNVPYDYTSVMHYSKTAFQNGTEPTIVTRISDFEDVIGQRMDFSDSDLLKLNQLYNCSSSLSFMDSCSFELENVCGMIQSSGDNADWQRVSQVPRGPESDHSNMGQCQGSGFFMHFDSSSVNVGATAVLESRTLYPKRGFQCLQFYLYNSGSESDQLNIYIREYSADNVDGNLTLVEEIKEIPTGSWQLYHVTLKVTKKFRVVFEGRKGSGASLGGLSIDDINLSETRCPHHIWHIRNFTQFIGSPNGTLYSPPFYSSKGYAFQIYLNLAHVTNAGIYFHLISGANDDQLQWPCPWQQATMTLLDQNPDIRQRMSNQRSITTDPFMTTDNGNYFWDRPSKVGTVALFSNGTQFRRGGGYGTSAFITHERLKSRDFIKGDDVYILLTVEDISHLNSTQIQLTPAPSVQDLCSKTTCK
In words: Meprin β inhibition kinetics / enzyme kinetics. A digest of the protocol: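 Trypsin-activated meprin β at 1 nM was run with (MCA)-EDEDED-(K-ε-DNP) 0.5–25 μM plus varying inhibitor concentrations in 50 mM Hepes, 0.01% Brij-35, pH 7.5, at 25 °C. Fluorescence was read at ex 324/em 393 nm. Rates came from the linear portion of the progress curves. Ki and Ki′ came from nonlinear regression with a mixed-inhibition model. Mechanism came from the alpha parameter and was checked with Lineweaver-Burk plots.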

For test [6], the target named is T2, meprin β. In words: Meprin β LOPAC pilot screen. As to conditions: 18 μM.
Test [7] concerns the target ADAM17 (Homo sapiens, UniProt P78536). Kind of test: Selectivity testing against zinc metalloproteases: ADAM17. As to conditions: read-out: IC50 ADAM17; n = 3 Mean ± SD.
In test [8] the target is MMP-13 (Homo sapiens, UniProt P45452). Kind of test: Selectivity testing against zinc metalloproteases: MMP-13. The note with it: read-out: IC50 MMP-13; n = 3 Mean ± SD.
Test [9] concerns the target T3, ADAM10 (Homo sapiens, UniProt O14672).
T3 sequence (O14672 214-748): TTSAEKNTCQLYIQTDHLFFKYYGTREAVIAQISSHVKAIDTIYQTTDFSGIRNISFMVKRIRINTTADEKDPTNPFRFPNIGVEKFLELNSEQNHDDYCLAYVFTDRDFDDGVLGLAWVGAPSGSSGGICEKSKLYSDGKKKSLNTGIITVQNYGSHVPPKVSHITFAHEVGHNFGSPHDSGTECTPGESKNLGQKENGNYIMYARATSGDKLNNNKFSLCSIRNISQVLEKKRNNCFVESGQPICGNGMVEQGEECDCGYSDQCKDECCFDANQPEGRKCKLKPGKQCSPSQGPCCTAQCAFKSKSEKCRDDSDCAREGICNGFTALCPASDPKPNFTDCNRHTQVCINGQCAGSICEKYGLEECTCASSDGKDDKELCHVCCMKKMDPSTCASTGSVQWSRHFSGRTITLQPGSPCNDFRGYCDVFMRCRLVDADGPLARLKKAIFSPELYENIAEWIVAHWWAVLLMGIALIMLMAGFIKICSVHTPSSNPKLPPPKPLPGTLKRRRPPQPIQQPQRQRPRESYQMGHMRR
In words: Selectivity testing against zinc metalloproteases: ADAM10. As to conditions: read-out: IC50 ADAM10; n = 3 Mean ± SD.

“Also recorded” adds a separate entry of the source.

Sequence of ADAM17 (P78536 215-824, species assumed): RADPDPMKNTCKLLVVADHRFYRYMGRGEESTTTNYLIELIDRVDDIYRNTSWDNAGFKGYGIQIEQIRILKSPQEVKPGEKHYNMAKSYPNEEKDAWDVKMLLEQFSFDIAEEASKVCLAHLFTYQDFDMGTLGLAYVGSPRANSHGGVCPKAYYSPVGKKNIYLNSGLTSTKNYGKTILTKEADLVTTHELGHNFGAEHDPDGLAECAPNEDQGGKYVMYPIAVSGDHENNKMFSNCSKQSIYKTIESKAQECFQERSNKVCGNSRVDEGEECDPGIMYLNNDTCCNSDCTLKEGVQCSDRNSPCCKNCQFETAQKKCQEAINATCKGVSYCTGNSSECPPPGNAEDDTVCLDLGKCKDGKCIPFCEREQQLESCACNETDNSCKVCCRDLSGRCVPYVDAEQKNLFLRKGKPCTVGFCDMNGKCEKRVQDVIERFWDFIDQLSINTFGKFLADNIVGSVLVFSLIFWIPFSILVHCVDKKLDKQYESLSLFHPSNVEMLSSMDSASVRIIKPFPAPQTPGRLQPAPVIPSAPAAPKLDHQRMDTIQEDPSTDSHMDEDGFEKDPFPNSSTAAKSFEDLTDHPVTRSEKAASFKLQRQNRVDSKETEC

For `O=C(Nc1cc(C(=O)Nc2ccc(S(=O)(=O)O)cc2S(=O)(=O)O)cc(C(=O)Nc2ccc(S(=O)(=O)O)cc2S(=O)(=O)O)c1)Nc1cc(C(=O)Nc2ccc(S(=O)(=O)O)cc2S(=O)(=O)O)cc(C(=O)Nc2ccc(S(=O)(=O)O)cc2S(=O)(=O)O)c1` [NF449, 4,4′,4″,4‴-[Carbonyl-bis[imino-5,1,3-benzenetriylbis-(carbonyl-imino)]]tetrakis(benzene-1,3-disulfonic acid)], the IC50 in [1] was 8.6 ± 0.7 µM; in [2], 18 ± 1.5 µM; in test [3], 1 ± 0.1 µM; in test [4] it was over 100 µM; in test [7], 4.6 ± 0.3 µM; in test [8], 40 ± 3 µM. Besides, the concentration for half-maximal inhibition (IC50) in [9] worked out at 1.2 ± 0.1 µM. Further, the “Ki lower than IC50, fold” value in test [5] (meprin β Ki versus HTS IC50) was found to be 3 fold. Besides, the “α = Ki/Ki′” value in test [5] (mixed-model inhibition, non-linear regression) turned out to be 3.6 ± 4.3. Moreover, the “mechanism of inhibition of meprin β” value in [5] (non-linear regression and Lineweaver-Burke plots) is “mixed competitive/non-competitive inhibition modality; also recorded: competitive mechanism with elements of non-competitive inhibition”. The Ki in test [5] (read-out: Ki meprin β, substrate (MCA)-EDEDED-(K-ε-DNP), mixed inhibition model) turned out to be 0.022 ± 0.0096 µM. For the same molecule, the “% inhibition meprin β in pilot screen” value in test [6] was “negative inhibition values”. Also, the “meprin β LOPAC pilot screen outcome” value in [6] (hit cutoff 25% inhibition) was “selective hits”.
